According to ChEMBL document CHEMBL4373711, “Development of 3,5-Dinitrophenyl-Containing 1,2,4-Triazoles and Their Trifluoromethyl Analogues as Highly Efficient Antitubercular Agents Inhibiting Decaprenylphosphoryl-β-d-ribofuranose 2'-Oxidase” (J Med Chem, 2019):
Values after ≈ are worked out from the molar mass of the structure shown.

Assays:
Format in all cases: functional
[1] = test system: Mycobacterium tuberculosis; assay: Antimycobacterial activity against Mycobacterium tuberculosis H37Rv CNCTC My 331/88 after 14 days; conditions: H37Rv CNCTC My 331/88, 336 h
Outline: (§1)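 M. tuberculosis strains (H37Rv and clinical MDR/XDR isolates) tested by microdilution in Šula's semisynthetic medium. Compounds were dissolved in DMSO and tested at 32 to 0.03 µM in twofold steps. Inoculum was a 1.0 McFarland suspension diluted 10-3. Plates were incubated at 37 °C and read at 14 and 21 days.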

[2] = test system: Mycobacterium tuberculosis; assay: Antimycobacterial activity against Mycobacterium tuberculosis H37Rv CNCTC My 331/88 after 21 days; conditions: H37Rv CNCTC My 331/88, 504 h; outline: as §1
Mycobacterium avium [3] = assay: Antimycobacterial activity against Mycobacterium avium CNCTC My 330/88 after 14 days; conditions: CNCTC My 330/88, 336 h
Outline: (§2)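 M. avium was tested by microdilution in Šula's semisynthetic medium, with compounds dissolved in DMSO and serially diluted from 1000 down to 1. Inoculum was a 1.0 McFarland suspension diluted 10-5. Plates were incubated at 37 °C and read at 14 and 21 days. […] Isoniazid and rifampicin served as standards.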

Mycobacterium avium [4] = assay: Antimycobacterial activity against Mycobacterium avium CNCTC My 330/88 after 21 days; conditions: CNCTC My 330/88, 504 h; outline: as §2
Mycobacterium kansasii [5] = assay: Antimycobacterial activity against Mycobacterium kansasii CNCTC My 235/80 after 7 days; conditions: CNCTC My 235/80, 168 h
Outline: (§3)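 Microdilution in Šula's semisynthetic medium; compounds in DMSO at 32–0.03 µM. Inoculum from 1.0 McFarland suspension diluted 10-4. […] Isoniazid and rifampicin as reference drugs.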

Mycobacterium kansasii [6] = assay: Antimycobacterial activity against Mycobacterium kansasii CNCTC My 235/80 after 14 days; conditions: CNCTC My 235/80, 336 h; outline: as §3
Mycobacterium kansasii [7] = assay: Antimycobacterial activity against Mycobacterium kansasii CNCTC My 235/80 after 21 days; conditions: CNCTC My 235/80, 504 h; outline: as §3
Mycobacterium kansasii [8] = assay: Antimycobacterial activity against Mycobacterium kansasii 6509/96 after 7 days; conditions: 6509/96, 168 h; outline: as §3
Mycobacterium kansasii [9] = assay: Antimycobacterial activity against Mycobacterium kansasii 6509/96 after 14 days; conditions: 6509/96, 336 h; outline: as §3
Mycobacterium kansasii [10] = assay: Antimycobacterial activity against Mycobacterium kansasii 6509/96 after 21 days; conditions: 6509/96, 504 h; outline: as §3

SMILES | MIC99 [1] | MIC99 [2] | MIC99 (Mycobacterium avium [3]) | MIC99 (Mycobacterium avium [4]) | MIC99 (Mycobacterium kansasii [5]) | MIC99 (Mycobacterium kansasii [6]) | MIC99 (Mycobacterium kansasii [7]) | MIC99 (Mycobacterium kansasii [8]) | MIC99 (Mycobacterium kansasii [9]) | MIC99 (Mycobacterium kansasii [10])
Cn1c(SCc2cc([N+](=O)[O-])cc([N+](=O)[O-])c2)nnc1-c1ccccc1 | 4 µM (≈ 1.49 µg/mL) | 4 µM (≈ 1.49 µg/mL) | 125 µM (≈ 46.4 µg/mL) | 250 µM (≈ 92.8 µg/mL) | 4 µM (≈ 1.49 µg/mL) | 8 µM (≈ 2.97 µg/mL) | 16 µM (≈ 5.94 µg/mL) | 4 µM (≈ 1.49 µg/mL) | 8 µM (≈ 2.97 µg/mL) | 16 µM (≈ 5.94 µg/mL)
O=[N+]([O-])c1cc(CSc2nnc(CCCCCO)n2Cc2ccccc2)cc([N+](=O)[O-])c1 | 16 µM (≈ 7.32 µg/mL) | 32 µM (≈ 14.6 µg/mL) | > 1000 µM | > 1000 µM | 8 µM (≈ 3.66 µg/mL) | 16 µM (≈ 7.32 µg/mL) | 32 µM (≈ 14.6 µg/mL) | 16 µM (≈ 7.32 µg/mL) | 32 µM (≈ 14.6 µg/mL) | 32 µM (≈ 14.6 µg/mL)
O=[N+]([O-])c1cc(CSc2nnc(-c3ccc(Cl)c(Cl)c3)n2Cc2ccccc2)cc([N+](=O)[O-])c1 | 2 µM (≈ 1.03 µg/mL) | 2 µM (≈ 1.03 µg/mL) | 250 µM (≈ 129 µg/mL) | 250 µM (≈ 129 µg/mL) | 1 µM (≈ 0.516 µg/mL) | 2 µM (≈ 1.03 µg/mL) | 2 µM (≈ 1.03 µg/mL) | 2 µM (≈ 1.03 µg/mL) | 4 µM (≈ 2.07 µg/mL) | 4 µM (≈ 2.07 µg/mL)
O=C(NNC(=S)NCc1ccc(Cl)cc1Cl)c1cc([N+](=O)[O-])cc([N+](=O)[O-])c1 | 8 µM (≈ 3.55 µg/mL) | 8 µM (≈ 3.55 µg/mL) | 16 µM (≈ 7.11 µg/mL) | 32 µM (≈ 14.2 µg/mL) | 16 µM (≈ 7.11 µg/mL) | 16 µM (≈ 7.11 µg/mL) | 16 µM (≈ 7.11 µg/mL) | 16 µM (≈ 7.11 µg/mL) | 16 µM (≈ 7.11 µg/mL) | 16 µM (≈ 7.11 µg/mL)
COc1ccc(CSc2nnc(-c3ccccc3)n2Cc2cc([N+](=O)[O-])cc([N+](=O)[O-])c2)cc1 | 16 µM (≈ 7.64 µg/mL) | 16 µM (≈ 7.64 µg/mL) | 250 µM (≈ 119 µg/mL) | 250 µM (≈ 119 µg/mL) | > 32 µM | > 32 µM |  | > 32 µM | > 32 µM | 
O=C(NNC(=S)NCc1ccccc1)c1cc([N+](=O)[O-])cc([N+](=O)[O-])c1 | 8 µM (≈ 3 µg/mL) | 8 µM (≈ 3 µg/mL) | 62 µM (≈ 23.3 µg/mL) | 62 µM (≈ 23.3 µg/mL) | 32 µM (≈ 12 µg/mL) | 32 µM (≈ 12 µg/mL) | 32 µM (≈ 12 µg/mL) | 16 µM (≈ 6.01 µg/mL) | 16 µM (≈ 6.01 µg/mL) | 16 µM (≈ 6.01 µg/mL)
CCCCCCCCSc1nnc(-c2cc([N+](=O)[O-])cc(C(F)(F)F)c2)n1Cc1ccccc1 | 2 µM (≈ 0.985 µg/mL) | 2 µM (≈ 0.985 µg/mL) | 250 µM (≈ 123 µg/mL) | 250 µM (≈ 123 µg/mL) | 1 µM (≈ 0.493 µg/mL) | 2 µM (≈ 0.985 µg/mL) | 2 µM (≈ 0.985 µg/mL) |  |  | 
O=[N+]([O-])c1cc(-c2nnc(SCc3ccc(Br)cc3)n2Cc2ccccc2)cc(C(F)(F)F)c1 | 1 µM (≈ 0.549 µg/mL) | 1 µM (≈ 0.549 µg/mL) | 250 µM (≈ 137 µg/mL) | 250 µM (≈ 137 µg/mL) | 0.5 µM (≈ 0.275 µg/mL) | 1 µM (≈ 0.549 µg/mL) | 1 µM (≈ 0.549 µg/mL) | 0.5 µM (≈ 0.275 µg/mL) | 1 µM (≈ 0.549 µg/mL) | 2 µM (≈ 1.1 µg/mL)
O=[N+]([O-])c1cc(CSc2nnc(-c3ccccc3)[nH]2)cc([N+](=O)[O-])c1 | 2 µM (≈ 0.715 µg/mL) | 4 µM (≈ 1.43 µg/mL) | 62 µM (≈ 22.2 µg/mL) | 125 µM (≈ 44.7 µg/mL) | 4 µM (≈ 1.43 µg/mL) | 8 µM (≈ 2.86 µg/mL) | 8 µM (≈ 2.86 µg/mL) | 4 µM (≈ 1.43 µg/mL) | 8 µM (≈ 2.86 µg/mL) | 16 µM (≈ 5.72 µg/mL)
O=[N+]([O-])c1cc(Cn2c(SCc3ccc(Cl)cc3)nnc2-c2ccccc2)cc([N+](=O)[O-])c1 | 8 µM (≈ 3.86 µg/mL) | 16 µM (≈ 7.71 µg/mL) | 250 µM (≈ 120 µg/mL) | 250 µM (≈ 120 µg/mL) | 4 µM (≈ 1.93 µg/mL) | 8 µM (≈ 3.86 µg/mL) | 16 µM (≈ 7.71 µg/mL) | 16 µM (≈ 7.71 µg/mL) | 32 µM (≈ 15.4 µg/mL) | 32 µM (≈ 15.4 µg/mL)
